Activity calls are given as the source filed them. The rule behind the calls is not given here.
Experiments:
P388 [1] = experiment: Antitumor activity against mouse P388 cells allografted in ip dosed DBA/2 mouse administered for 9 days; assay type: functional, organism-based
In short: (§1)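 P388 lymphocytic leukemia in DBA/2 mice; one intraperitoneal injection per day for 9 days. […] Injection vehicles were water + alcohol, saline + Tween 80, or aqueous 0.5% citric acid. Some tests were duplicated, and 30-day cures were recorded.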

Mus musculus [2] = experiment: Toxicity in DBA/2 mouse allografted with mouse P388 cells assessed as change in body weight at 20 mg/kg/day, ip for 9 days compound administered through water+alcohol vehicle; assay type: organism-based; parameters: route intraperitoneal; details: in vivo, 216 h
In short: (§2)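 DBA/2 mice bearing P388 lymphocytic leukemia received one intraperitoneal injection per day for 9 days, given in the vehicle named for each test (water/alcohol-based, saline or saline + Tween 80). Toxicity was noted during dosing alongside survival scoring (T/C, treated versus control mean survival time).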

Mus musculus [3] = experiment: Toxicity in DBA/2 mouse allografted with mouse P388 cells assessed as change in body weight at 80 mg/kg/day, ip for 9 days compound administered through water+alcohol vehicle; assay type: organism-based; parameters: route intraperitoneal; details: in vivo, 216 h; in short: as §2
P388 [4] = experiment: Antitumor activity against mouse P388 cells allografted in DBA/2 mouse assessed as host survival at 80 mg/kg/day, ip for 9 days compound administered through water+alcohol vehicle relative to control; assay type: functional; details: route intraperitoneal
In short: (§3)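 P388 lymphocytic leukemia in DBA/2 mice. Dosing was one intraperitoneal injection per day for 9 days in the vehicle stated. […] Duplicate tests were run for some doses.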

P388 [5] = experiment: Antitumor activity against mouse P388 cells allografted in DBA/2 mouse assessed as host survival at 20 mg/kg/day, ip for 9 days compound administered through water+alcohol vehicle relative to control; assay type: functional; details: route intraperitoneal; in short: as §3
P388 [6] = experiment: Antitumor activity against mouse P388 cells allografted in DBA/2 mouse assessed as host survival at 40 mg/kg/day, ip for 9 days compound administered through water+alcohol vehicle relative to control; assay type: functional; details: route intraperitoneal; in short: as §3
Mus musculus [7] = experiment: Toxicity in DBA/2 mouse allografted with mouse P388 cells assessed as change in body weight at 40 mg/kg/day, ip for 9 days compound administered through water+alcohol vehicle; assay type: organism-based; parameters: route intraperitoneal; details: in vivo, 216 h; in short: as §2
Mus musculus [8] = experiment: Toxicity in DBA/2 mouse allografted with mouse P388 cells assessed as change in body weight at 20 mg/kg/day, ip for 9 days compound administered through water+acetone vehicle; assay type: organism-based; parameters: route intraperitoneal; details: in vivo, 216 h; in short: as §2
P388 [9] = experiment: Antitumor activity against mouse P388 cells allografted in DBA/2 mouse assessed as host survival at 20 mg/kg/day, ip for 9 days compound administered through water+acetone vehicle relative to control; assay type: functional; details: route intraperitoneal; in short: as §3
L1210 = experiment: Antitumor activity against mouse L1210 cells allografted in DBA/2 mouse at 25 to 200 mg/kg; assay type: functional, organism-based
P388 [10] = experiment: Antitumor activity against mouse P388 cells allografted in DBA/2 mouse assessed as disease cure at 365 mg/kg/day, ip for 9 days compound administered through water+alcohol vehicle measured after 30 days; assay type: functional, organism-based; in short: as §1
P388 [11] = experiment: Antitumor activity against mouse P388 cells allografted in DBA/2 mouse assessed as host survival at 13 mg/kg/day, ip for 9 days compound administered through water+alcohol vehicle relative to control; assay type: functional; details: route intraperitoneal; in short: as §3
P388 [12] = experiment: Antitumor activity against mouse P388 cells allografted in DBA/2 mouse assessed as host survival at 20 mg/kg/day, ip for 9 days compound administered through saline+Tween 80 vehicle relative to control; assay type: functional; details: route intraperitoneal; in short: as §3
Mus musculus [13] = experiment: Toxicity in DBA/2 mouse allografted with mouse P388 cells assessed as change in body weight at 13 mg/kg/day, ip for 9 days compound administered through water+alcohol vehicle; assay type: organism-based; parameters: route intraperitoneal; details: in vivo, 216 h; in short: as §2
Mus musculus [14] = experiment: Toxicity in DBA/2 mouse allografted with mouse P388 cells assessed as change in body weight at 20 mg/kg/day, ip for 9 days compound administered through saline+Tween 80 vehicle; assay type: organism-based; parameters: route intraperitoneal; details: in vivo, 216 h; in short: as §2
P388 [15] = experiment: Antitumor activity against mouse P388 cells allografted in DBA/2 mouse assessed as host survival at 20 mg/kg/day, ip for 9 days compound administered through 0.5% citric acid vehicle; assay type: functional, organism-based; in short: as §1
Mus musculus [16] = experiment: Toxicity in DBA/2 mouse allografted with mouse P388 cells assessed as change in body weight at 2 mg/kg/day, ip for 9 days compound administered through saline vehicle; assay type: organism-based; parameters: route intraperitoneal; details: in vivo, 216 h
P388 [17] = experiment: Antitumor activity against mouse P388 cells allografted in DBA/2 mouse assessed as host survival at 2 mg/kg/day, ip for 9 days compound administered through saline vehicle relative to control; assay type: functional; details: route intraperitoneal; in short: as §3
Mus musculus [18] = experiment: Toxicity in DBA/2 mouse allografted with mouse P388 cells assessed as change in body weight at 5.9 mg/kg/day, ip for 9 days compound administered through water+alcohol vehicle; assay type: organism-based; parameters: route intraperitoneal; details: in vivo, 216 h
P388 [19] = experiment: Antitumor activity against mouse P388 cells allografted in DBA/2 mouse assessed as host survival at 4 mg/kg/day, ip for 9 days compound administered through saline vehicle relative to control; assay type: functional; details: route intraperitoneal; in short: as §3
Mus musculus [20] = experiment: Toxicity in DBA/2 mouse allografted with mouse P388 cells assessed as change in body weight at 4 mg/kg/day, ip for 9 days compound administered through saline vehicle; assay type: organism-based; parameters: route intraperitoneal; details: in vivo, 216 h
P388 [21] = experiment: Antitumor activity against mouse P388 cells allografted in DBA/2 mouse assessed as host survival at 5.9 mg/kg/day, ip for 9 days compound administered through water+alcohol vehicle relative to control; assay type: functional; details: route intraperitoneal; in short: as §3
Mus musculus [22] = experiment: Toxicity in DBA/2 mouse allografted with mouse P388 cells assessed as change in body weight at 320 mg/kg/day, ip for 9 days compound administered through water+alcohol vehicle; assay type: organism-based; parameters: route intraperitoneal; details: in vivo, 216 h; in short: as §2
Mus musculus [23] = experiment: Toxicity in DBA/2 mouse allografted with mouse P388 cells assessed as change in body weight at 160 mg/kg/day, ip for 9 days compound administered through water+alcohol vehicle; assay type: organism-based; parameters: route intraperitoneal; details: in vivo, 216 h; in short: as §2
Mus musculus [24] = experiment: Toxicity in DBA/2 mouse allografted with mouse P388 cells assessed as change in body weight at 8.8 mg/kg/day, ip for 9 days compound administered through water+alcohol vehicle; assay type: organism-based; parameters: route intraperitoneal; details: in vivo, 216 h; in short: as §2
P388 [25] = experiment: Antitumor activity against mouse P388 cells allografted in DBA/2 mouse assessed as host survival at 8.8 mg/kg/day, ip for 9 days compound administered through water+alcohol vehicle relative to control; assay type: functional; details: route intraperitoneal; in short: as §3
P388 [26] = experiment: Antitumor activity against mouse P388 cells allografted in DBA/2 mouse assessed as host survival at 320 mg/kg/day, ip for 9 days compound administered through water+alcohol vehicle relative to control; assay type: functional; details: route intraperitoneal; in short: as §3
P388 [27] = experiment: Antitumor activity against mouse P388 cells allografted in DBA/2 mouse assessed as host survival at 160 mg/kg/day, ip for 9 days compound administered through water+alcohol vehicle relative to control; assay type: functional; details: route intraperitoneal; in short: as §3

With `COC1=C[C@]23CCCN2CCc2cc4c(cc2[C@@H]3[C@@H]1OC(=O)OCc1ccccc1)OCO4` the Activity (P388 [1]) was “inactive”.
With `C/C=C/C=C/C(=O)O[C@@H]1C(OC)=C[C@]23CCCN2CCc2cc4c(cc2[C@H]13)OCO4` the Activity (Mus musculus [2]) was 0.9 g, the Activity (Mus musculus [3]) was 0.9 g and the T/C (P388 [4]) was 150%. The T/C (P388 [5]) was 130%, the T/C (P388 [6]) was 125% and the Activity (Mus musculus [7]) was -1.8 g.
With `COC(=O)/C(=C/C(=O)O[C@@H]1C(OC)=C[C@]23CCCN2CCc2cc4c(cc2[C@H]13)OCO4)CCC(C)C` the Activity (Mus musculus [8]) was 0.9 g and the T/C (P388 [9]) was 131%.
`C=C(CC(=O)OC)C(=O)O[C@@H]1C(OC)=C[C@]23CCCN2CCc2cc4c(cc2[C@H]13)OCO4` was tested, and the Activity (L1210) was “inactive” and the Activity (P388 [10]) was “Active”.
`CCOC(=O)O[C@@H]1C(OC)=C[C@]23CCCN2CCc2cc4c(cc2[C@H]13)OCO4` was tested, and the Activity (P388 [1]) was “inactive”.
For `CCOC(=O)C(=O)O[C@@H]1C(OC)=C[C@]23CCCN2CCc2cc4c(cc2[C@H]13)OCO4`, the Activity (Mus musculus [2]) was -0.2 g, the T/C (P388 [11]) was 154% and the T/C (P388 [12]) was 129%. The Activity (Mus musculus [13]) was -0.8 g, the T/C (P388 [5]) was 135% and the Activity (Mus musculus [14]) was -0.1 g. For the same molecule, the Activity (P388 [15]) was “inactive”.
Work on `COC(=O)C[C@](O)(CCC(C)C)C(=O)O[C@@H]1C(OC)=C[C@]23CCCN2CCc2cc4c(cc2[C@H]13)OCO4` [DEOXYHARRINGTONINE] yielded an Activity (Mus musculus [16]) of 0.8 g, a T/C (P388 [17]) of 126% and an Activity (Mus musculus [18]) of -0.9 g. The T/C (P388 [19]) was 174%, the Activity (Mus musculus [20]) was 0 g and the T/C (P388 [21]) was 184%.
In the case of `CCC(C)(OC(=O)OCC(Cl)(Cl)Cl)C(=O)O[C@@H]1C(OC)=C[C@]23CCCN2CCc2cc4c(cc2[C@H]13)OCO4` (stereo partly specified), the Activity (P388 [1]) is reported as “inactive”.
In the case of `COC1=C[C@]23CCCN2CCc2cc4c(cc2[C@@H]3[C@@H]1OC(=O)OCC(Cl)(Cl)Cl)OCO4`, the Activity (Mus musculus [2]) is reported as -2.7 g, the Activity (Mus musculus [22]) is reported as -1 g and the Activity (Mus musculus [23]) is reported as -0.9 g. It also gave a T/C (P388 [11]) of 138%, an Activity (Mus musculus [24]) of -0.3 g and a T/C (P388 [25]) of 170%. It also gave an Activity (Mus musculus [3]) of -1.3 g, a T/C (P388 [4]) of 160% and an Activity (Mus musculus [13]) of -0.5 g. It also gave a T/C (P388 [5]) of 128%, a T/C (P388 [26]) of 172% and a T/C (P388 [6]) of 140%. The Activity (P388 [15]) was “inactive”, the Activity (Mus musculus [7]) was -0.4 g and the T/C (P388 [27]) was 155%.

— ChEMBL document CHEMBL3244241, “Synthesis of cephalotaxine esters and correlation of their structures with antitumor activity” (J Med Chem, 1977)
